Assay [1] has as its target T1, Ornithine decarboxylase (Rattus norvegicus) (UniProt P09057).
T1 sequence (whole entry): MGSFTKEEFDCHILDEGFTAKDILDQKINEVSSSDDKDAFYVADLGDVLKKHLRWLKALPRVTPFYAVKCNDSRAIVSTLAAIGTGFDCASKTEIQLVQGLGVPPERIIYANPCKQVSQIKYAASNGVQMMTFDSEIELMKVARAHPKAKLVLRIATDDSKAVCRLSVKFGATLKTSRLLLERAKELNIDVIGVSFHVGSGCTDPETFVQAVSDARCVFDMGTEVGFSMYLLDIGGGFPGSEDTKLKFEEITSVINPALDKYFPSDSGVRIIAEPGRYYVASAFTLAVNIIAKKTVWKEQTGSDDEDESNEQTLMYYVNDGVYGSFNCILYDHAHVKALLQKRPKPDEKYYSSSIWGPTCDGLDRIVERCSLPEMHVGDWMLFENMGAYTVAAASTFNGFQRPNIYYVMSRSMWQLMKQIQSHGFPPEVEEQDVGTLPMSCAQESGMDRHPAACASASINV
Briefly: The compound was tested for the inhibitory activity against L-orinithine carboxylase in ventral prostate of the rat at dose 25 mg/kg, ip). Type of assay: functional, organism-based. Also noted: dose 25 mg/kg; scale not given: the % may be the effect or the level left. To be noted: Prostate gland. The procedure, abridged: (§1)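 Male Sprague–Dawley rats (200–220 g), fed ad libitum, 12 h light/dark. Single ip dose in 0.9% saline; saline-injected controls. Killed by decapitation 5 h later at a fixed time of day. Ventral prostate, testis and thymus homogenized; ODC activity measured as CO2 release and expressed as % of control. Mean ± SEM of five animals; Student's t test.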

Assay [2] deals with T1, Ornithine decarboxylase (Rattus norvegicus). Briefly: The compound was tested for the inhibitory activity against L-orinithine carboxylase in ventral prostate of the rat at dose 50 mg/kg, ip). Type of assay: functional, organism-based. The arrangement: dose 50 mg/kg; scale not given: the % may be the effect or the level left. As to conditions: Prostate gland. The procedure, abridged: as §1

The target is the same in assay [3]. Briefly: The compound was tested for the inhibitory activity against L-orinithine carboxylase in ventral prostate of the rat at dose 12.5 mg/kg, ip). Type of assay: functional, organism-based. As to conditions: Prostate gland. The arrangement: dose 12.5 mg/kg; scale not given: the % may be the effect or the level left. The method in brief: as §1
Assay [4] has the same target. Briefly: The compound was tested for the inhibitory activity against L-orinithine carboxylase in rat testis. dose 200 mg/kg, ip). Format: functional, organism-based. As to conditions: at 200 mg/kg. The arrangement: dose 200 mg/kg; scale not given: the % may be the effect or the level left. The method in brief: as §1
The target is the same in assay [5]. Briefly: The compound was tested for the inhibitory activity against L-orinithine carboxylase in rat thymus. dose 200 mg/kg, ip). Type of assay: functional, organism-based. Also noted: dose 200 mg/kg; scale not given: the % may be the effect or the level left. As to conditions: at 200 mg/kg. The procedure, abridged: as §1
Assay [6] has the same target. Briefly: The compound was tested for the inhibitory activity against L-orinithine carboxylase in ventral prostate of the rat dose 200 mg/kg, ip). Type of assay: functional, organism-based. The arrangement: dose 200 mg/kg; scale not given: the % may be the effect or the level left. To be noted: Prostate gland; at 200 mg/kg. The procedure, abridged:
as §1

Assay [7] shares this target. Briefly: The compound was tested for the inhibitory activity against L-orinithine carboxylase inventral prostate of the rat at dose 100 mg/kg, ip). The arrangement: dose 100 mg/kg; scale not given: the % may be the effect or the level left. To be noted: Prostate gland. Format: functional, organism-based. The procedure, abridged: as §1
Assay [8] has the same target. Briefly: Effect on the time of half-inactivation of ornithine decarboxylase at 10 uM concentration. Format: functional. The method in brief:
(§2)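 Rat liver ODC from thioacetamide-treated rats (150 mg/kg, 18 h before sacrifice), purified about tenfold by acid treatment at pH 4.6. Enzyme preincubated at 37 °C in 30 mM sodium phosphate pH 7.1 with 5 mM dithiothreitol, 0.1 mM pyridoxal phosphate, inhibitor and 1 mM effector where listed. Half-inactivation time derived from pseudo-first-order loss.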

Assay [9] shares this target. Briefly: Effect on the time of half-inactivation of ornithine decarboxylase in the presence of 10 uM concentration + 1 mM D-2-methylornithine. Format: functional. The procedure, abridged:
as §2

Assay [10] shares this target. Briefly: Effect on the time of half-inactivation of ornithine decarboxylase in the presence of 10 uM concentration + 1 mM L-2-methylornithine. Type of assay: functional. The method in brief: as §2
The target is the same in assay [11]. Briefly: Effect on the time of half-inactivation of ornithine decarboxylase in the presence of 10 uM concentration + 1 mM L-ornithine. Format: functional. The method in brief:
as §2

This note sets out measurements from ChEMBL document CHEMBL1121710, “alpha-Ethynyl and alpha-vinyl analogues of ornithine as enzyme-activated inhibitors of mammalian ornithine decarboxylase” (J Med Chem, 1981).

Regarding `C#CC(N)(CCCN)C(=O)O` (stereo unspecified), the Control amounted to 56% in assay [1]; 40% in assay [2]; 59% in assay [3]; 80% in assay [4]; 54% in assay [5]; 18% in assay [6]. In [7], this compound displayed a Control of 19%. Besides, the Time of half inactivation worked out at 18 min in assay [8], 26 min in [9], 270 min in assay [10] and 81 min in assay [11].
